Results from publication PMC5269458 (Metallomics : integrated biometal science, 2017).
In brackets after ≈: the same amount, converted by molar mass. Read-outs that look alike come from different tables or passages of the source. Marks after values point to notes of the source that are not given here.

Key:
[1] = test system: C. neoformans wild type, H99 cells; format: cell-based, Cryptococcus neoformans; conditions: SC medium; for cellular metal content compared to the other conditions: 10 μM ligand
[2] = Calcein competition assay for Cu; format: binding; conditions: 100 μM compound; HEPES pH 7.4 and SC medium pH 4.5
Stoichiometry with Cu [3] = format: binding; conditions: 5% DMSO in universal buffer, pH 7.4, anaerobic
Outline: (§1)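 Ligand–Cu mixtures were made in 5% DMSO in Britton–Robinson universal buffer, pH 7.4. Total metal plus ligand concentration was held constant while the Cu mole fraction was varied from 0.1 to 1.0, and samples were read by UV-vis. Ligand stocks were 100 mM in DMSO. For Cu(I), the buffer (0.04 M […], H3PO4, CH3CO2H) was deoxygenated, samples were prepared and measured anaerobically in a glove box, and stock concentration was set by BCA titration at 562 nm.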

[4] = test system: wild-type C. neoformans H99; assay: Growth inhibition; format: cell-based, Cryptococcus neoformans; conditions: for effect of added Ag(I) on MIC: 10 μM supplemental Ag(I); for effect of added Ag(I) on MIC / effect of added Cu(II) on MIC / effect of added Fe(III) on MIC / effect of added Zn(II) on MIC / MIC / Minimum inhibitory concentration (MIC): 48 h; for effect of added Cu(II) on MIC: 10 μM supplemental Cu(II); for effect of added Fe(III) on MIC: 10 μM supplemental Fe(III); for effect of added Zn(II) on MIC: 10 μM supplemental Zn(II); for MIC: Cryptococcus neoformans, read-out: Minimum inhibitory concentration (MIC), supplemental [Cu] 1 mM (CuSO4); for MIC / Minimum inhibitory concentration (MIC) / growth compared to no treatment at 48 h: SC medium; for MIC / Minimum inhibitory concentration (MIC): 30 °C; for growth compared to no treatment at 48 h: 100 μM compound, no supplemental Cu; for effect of supplemental Cu on the growth inhibition by the compound: 1 mM Cu, high compound concentration (100 μM; CQ 50 μM)
Conditional Cu [5] = format: binding
Conditional Cu [6] = format: binding; conditions: for competition for Cu(I) with BCA or ferrozine: pH 7.4, anaerobic
WT C. neoformans [7] = assay: Fungicidal assay; format: cell-based, Cryptococcus neoformans; conditions: 24 h in liquid culture, PyS 3 μM
[8] = test system: ctr1Δctr4Δ mutant strain of C. neoformans; assay: Growth recovery of Cu-import deficient mutant in YPEG medium; format: cell-based, Cryptococcus neoformans; conditions: YPEG medium without supplemental Cu, micromolar compound, 48 h
Stoichiometry with Cu [9] = format: binding; conditions: 5% DMSO in universal buffer, pH 7.4
Outline: as §1

[10] = Cu(I) complex; cited from earlier work
[11] = test system: ctr1Δctr4Δ mutant strain of C. neoformans; conditions: YPEG medium; cited from earlier work
WT C. neoformans [12] = conditions: with 10 μM Cu; cited from earlier work
[13] = pH 7.4; ref Smith, R. M.; Martell, A. E.; Motekaitis, R. J, 2007; cited from earlier work
[14] = 10 μM ligand co-incubated with 10 μM CuSO4, 1 h
[15] = conditional, universal buffer pH 7.4, competition with PAR
[16] = negative log of free [Cu] at pH 7.4, total ligand 10 μM, total Cu 1 μM

## [O-][n+]1ccccc1S [PyS, pyrithione]
[1]; 10 μM ligand alone, 1 h
  cell-associated Cu, Fe and Zn content: Metal accumulation did not occur
[1]; [14]
  cell-associated Cu, Fe and Zn content: hyper accumulation of Cu, Zn, and Fe
[2]
  competition with calcein for Cu(II): able to compete effectively for Cu(II) at both pH values
Stoichiometry with Cu [3]
  stoichiometry with Cu(I): Bis complexes
[4]
  effect of added Ag(I) on MIC: significantly lowered
  effect of added Cu(II) on MIC: significant decrease
  effect of added Fe(III) on MIC: did not significantly affect
  effect of added Zn(II) on MIC: did not significantly affect
  MIC: 6 µM (≈ 0.763 µg/mL)
Conditional Cu [5]; pH 7.4
  Cu(II) log KML2: ≥20 ^b
  pCu(II): ≥15
Conditional Cu [6]; pH 7.4
  Cu(I) log KML2: 17.1 ± 0.2
  pCu(I): 12.9
WT C. neoformans [7]; with 10 μM CuSO4, ThM above 6 μM
  fungicidal or fungistatic activity (CFU): fungicidal
WT C. neoformans [7]; without Cu, ThM 100 μM
  fungicidal or fungistatic activity (CFU): fungicidal
[8]
  restoration of growth of ctr1Δctr4Δ mutant: restored to near wild type levels
Stoichiometry with Cu [9]
  stoichiometry with Cu(II): 2L:1Cu(II)

## O=S(=O)([O-])c1ccc(-c2nnc(-c3ccccn3)nc2-c2ccc(S(=O)(=O)[O-])cc2)cc1.[Na+].[Na+] [ferrozine]
[10]
  log KFz2Cu: 15.1

## Cc1c(O)c(=O)ccn1C [Dfp, deferiprone]
[1]; [14]
  cell-associated Cu, Fe and Zn content: did not dramatically alter cellular metal content
[1]; 1 h
  cellular metal content compared to the other conditions: decreased cellular metal content
[4]; supplemental [Cu] 1 mM (CuSO4)
  Minimum inhibitory concentration (MIC): >100 µM
Conditional Cu [5]; [15]
  Cu(II) log KML2: 15.3 ± 0.3
Conditional Cu [5]; [16]
  pCu(II): 11.1
Conditional Cu [6]
  competition for Cu(I) with BCA or ferrozine: did not compete
[8]
  restoration of growth of ctr1Δctr4Δ mutant: unable to restore growth

## Cc1occc(=O)c1O [Mal, maltol]
[1]; [14]
  cell-associated Cu, Fe and Zn content: did not dramatically alter cellular metal content
Conditional Cu [5]; [15]
  Cu(II) log KML2: 12.2 ± 0.3
Conditional Cu [5]; [16]
  pCu(II): 8.0
Conditional Cu [6]
  competition for Cu(I) with BCA or ferrozine: did not compete
[8]
  restoration of growth of ctr1Δctr4Δ mutant: unable to restore growth

## Cc1c(O)c(=S)ccn1C [ThDfp]
[1]; [14]
  cell-associated Cu, Fe and Zn content: did not dramatically alter cellular metal content
[1]; 1 h
  cellular metal content compared to the other conditions: decreased cellular metal content
[2]
  competition with calcein for Cu(II): able to compete effectively for Cu(II) at both pH values
Stoichiometry with Cu [3]
  stoichiometry with Cu(I): Bis complexes
[4]
  growth compared to no treatment at 48 h: decrease in growth
  effect of supplemental Cu on the growth inhibition by the compound: reversed
[4]; no supplemental Cu ([Cu] 0 mM)
  Minimum inhibitory concentration (MIC): >100 µM
[4]; supplemental [Cu] 0.01 mM (CuSO4)
  Minimum inhibitory concentration (MIC): >100 µM
[4]; supplemental [Cu] 1 mM (CuSO4)
  Minimum inhibitory concentration (MIC): >100 µM
Conditional Cu [5]; [15]
  Cu(II) log KML2: ≥20 ^b
Conditional Cu [5]; [16]
  pCu(II): ≥15
Conditional Cu [6]; conditional, universal buffer pH 7.4, competition with BCA
  Cu(I) log KML2: 16.4 ± 0.2
Conditional Cu [6]; [16]
  pCu(I): 12.2
[8]
  restoration of growth of ctr1Δctr4Δ mutant: unable to restore growth
Stoichiometry with Cu [9]
  stoichiometry with Cu(II): 2L:1Cu(II)

## Oc1cccc2cccnc12 [Compound 8HQ, 8-hydroxyquinoline]
[2]
  competition with calcein for Cu(II): largest pH dependence
[4]
  effect of added Ag(I) on MIC: no effect
  effect of added Cu(II) on MIC: significant decrease
  effect of added Fe(III) on MIC: did not significantly affect
  effect of added Zn(II) on MIC: did not significantly affect
  MIC: 6 µM (≈ 0.871 µg/mL)
[4]; no supplemental Cu ([Cu] 0 mM)
  Minimum inhibitory concentration (MIC): >100 µM
Conditional Cu [5]; pH 7.4
  pCu(II): 18.7
[11]
  restoration of growth of ctr1Δctr4Δ mutant: recover growth
WT C. neoformans [12]
  fungicidal activity (viable fungi): absence of detectable viable fungi
[13]
  Cu(II) log KML2: 22.9 ± 0.1 ^a

## Oc1c(I)cc(Cl)c2cccnc12 [CQ, clioquinol]
[4]
  effect of supplemental Cu on the growth inhibition by the compound: completely abrogated
  MIC: > 50 µM
[8]
  restoration of growth of ctr1Δctr4Δ mutant: unable to restore growth

## O=C(O)CN(CCN(CC(=O)O)CC(=O)O)CC(=O)O [EDTA, ethylenediamine tetraacetic acid]
[4]
  growth compared to no treatment at 48 h: decrease in growth
  effect of supplemental Cu on the growth inhibition by the compound: reversed
